Measurements reported in ChEMBL document CHEMBL4052683, “The discovery of benzoxazine sulfonamide inhibitors of NaV1.7: Tools that bridge efficacy and target engagement” (Bioorg Med Chem Lett, 2017).

What was measured:
[1] = target: T1, Sodium channel protein type 9 subunit alpha (Homo sapiens, UniProt Q15858); test: Inhibition of human NaV1.7 expressed in HEK293 cells at holding potential of -125 mV with test potentials to -10 mV by whole cell voltage clamp method; assay type: cell-based
[2] = Apparent permeability in MDCK vector control cells at 5 uM; details: dog
Homo sapiens = species on record: Homo sapiens; test: Selectivity index, ratio of IC50 for human NaV1.5 expressed in […] cells to IC50 for human NaV1.7 expressed in HEK293 cells; assay type: cell-based
[3] = Clearance in pooled human liver microsomes at 1 uM in presence of NADPH by LC-MS/MS method; assay type: ADME, microsome; details: read-out: CLH
[4] = Clearance in pooled rat liver microsomes at 1 uM in presence of NADPH by LC-MS/MS method; assay type: ADME, microsome; details: read-out: CLH
Rattus norvegicus = test: Unbound clearance in rat at 0.5 mg/kg, iv by LC-MS/MS method; assay type: ADME, organism-based; details: in vivo
Procedure, shortened: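 Male rats given 0.5 mg/kg intravenously as a solution in DMSO. Unbound clearance was calculated as rat clearance divided by unbound fraction, with unbound fraction determined by equilibrium dialysis.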

[5] = target: Sodium channel protein type 5 subunit alpha (Homo sapiens, UniProt Q14524); test: Inhibition of human NaV1.5 expressed in […] cells at holding potential of -125 mV with test potentials to -10 mV by whole cell voltage clamp method; assay type: cell-based
[6] = target: Sodium channel protein type 9 subunit alpha (Rattus norvegicus, UniProt O08562); test: Inhibition of rat NaV1.7 by cell based whole cell voltage clamp method
Procedure, shortened: (§1)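 PatchXpress electrophysiology was run with a protocol giving about 20% channel inactivation. At least four concentrations at half-log spacing were applied one at a time, with washout, current recovery and holding voltage reset between each. Data were pooled from at least 10 cells, with 2–3 points per concentration, and fitted with a 4-parameter Hill curve to give one IC50.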

[7] = Clearance in rat at 0.5 mg/kg, iv by LC-MS/MS method; assay type: ADME, organism-based; details: in vivo
Procedure, shortened: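 Male rats got 0.5 mg/kg IV as a DMSO solution. Unbound clearance was taken as rat clearance divided by the unbound fraction from equilibrium dialysis.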

[8] = target: T1, Sodium channel protein type 9 subunit alpha; test: Displacement of (P)-1-(30-chloro-2-fluoro-5,50-dimethoxy-[1,10biphenyl]-4-yl)-N-(isoxazol-3-yl)-2-oxo-1,2-dihydroquinoline-6-sulfonamide[50-methoxy-C3H3] from human NaV1.7 expressed in HEK293 cell membranes incubated for 1 hr by beta counting method
Procedure, shortened: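 Human NaV1.7 radioligand displacement using the tritiated 5'-methoxy-labelled dihydroquinoline sulfonamide ligand, which binds the VSDIV pocket.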

[9] = target: Sodium channel protein type 9 subunit alpha (Mus musculus, UniProt Q62205); test: Inhibition of mouse NaV1.7 by whole cell voltage clamp method; procedure, shortened: as §1
Chain of Sodium channel protein type 9 subunit alpha (Mus musculus, UniProt Q62205) (Q62205 whole entry): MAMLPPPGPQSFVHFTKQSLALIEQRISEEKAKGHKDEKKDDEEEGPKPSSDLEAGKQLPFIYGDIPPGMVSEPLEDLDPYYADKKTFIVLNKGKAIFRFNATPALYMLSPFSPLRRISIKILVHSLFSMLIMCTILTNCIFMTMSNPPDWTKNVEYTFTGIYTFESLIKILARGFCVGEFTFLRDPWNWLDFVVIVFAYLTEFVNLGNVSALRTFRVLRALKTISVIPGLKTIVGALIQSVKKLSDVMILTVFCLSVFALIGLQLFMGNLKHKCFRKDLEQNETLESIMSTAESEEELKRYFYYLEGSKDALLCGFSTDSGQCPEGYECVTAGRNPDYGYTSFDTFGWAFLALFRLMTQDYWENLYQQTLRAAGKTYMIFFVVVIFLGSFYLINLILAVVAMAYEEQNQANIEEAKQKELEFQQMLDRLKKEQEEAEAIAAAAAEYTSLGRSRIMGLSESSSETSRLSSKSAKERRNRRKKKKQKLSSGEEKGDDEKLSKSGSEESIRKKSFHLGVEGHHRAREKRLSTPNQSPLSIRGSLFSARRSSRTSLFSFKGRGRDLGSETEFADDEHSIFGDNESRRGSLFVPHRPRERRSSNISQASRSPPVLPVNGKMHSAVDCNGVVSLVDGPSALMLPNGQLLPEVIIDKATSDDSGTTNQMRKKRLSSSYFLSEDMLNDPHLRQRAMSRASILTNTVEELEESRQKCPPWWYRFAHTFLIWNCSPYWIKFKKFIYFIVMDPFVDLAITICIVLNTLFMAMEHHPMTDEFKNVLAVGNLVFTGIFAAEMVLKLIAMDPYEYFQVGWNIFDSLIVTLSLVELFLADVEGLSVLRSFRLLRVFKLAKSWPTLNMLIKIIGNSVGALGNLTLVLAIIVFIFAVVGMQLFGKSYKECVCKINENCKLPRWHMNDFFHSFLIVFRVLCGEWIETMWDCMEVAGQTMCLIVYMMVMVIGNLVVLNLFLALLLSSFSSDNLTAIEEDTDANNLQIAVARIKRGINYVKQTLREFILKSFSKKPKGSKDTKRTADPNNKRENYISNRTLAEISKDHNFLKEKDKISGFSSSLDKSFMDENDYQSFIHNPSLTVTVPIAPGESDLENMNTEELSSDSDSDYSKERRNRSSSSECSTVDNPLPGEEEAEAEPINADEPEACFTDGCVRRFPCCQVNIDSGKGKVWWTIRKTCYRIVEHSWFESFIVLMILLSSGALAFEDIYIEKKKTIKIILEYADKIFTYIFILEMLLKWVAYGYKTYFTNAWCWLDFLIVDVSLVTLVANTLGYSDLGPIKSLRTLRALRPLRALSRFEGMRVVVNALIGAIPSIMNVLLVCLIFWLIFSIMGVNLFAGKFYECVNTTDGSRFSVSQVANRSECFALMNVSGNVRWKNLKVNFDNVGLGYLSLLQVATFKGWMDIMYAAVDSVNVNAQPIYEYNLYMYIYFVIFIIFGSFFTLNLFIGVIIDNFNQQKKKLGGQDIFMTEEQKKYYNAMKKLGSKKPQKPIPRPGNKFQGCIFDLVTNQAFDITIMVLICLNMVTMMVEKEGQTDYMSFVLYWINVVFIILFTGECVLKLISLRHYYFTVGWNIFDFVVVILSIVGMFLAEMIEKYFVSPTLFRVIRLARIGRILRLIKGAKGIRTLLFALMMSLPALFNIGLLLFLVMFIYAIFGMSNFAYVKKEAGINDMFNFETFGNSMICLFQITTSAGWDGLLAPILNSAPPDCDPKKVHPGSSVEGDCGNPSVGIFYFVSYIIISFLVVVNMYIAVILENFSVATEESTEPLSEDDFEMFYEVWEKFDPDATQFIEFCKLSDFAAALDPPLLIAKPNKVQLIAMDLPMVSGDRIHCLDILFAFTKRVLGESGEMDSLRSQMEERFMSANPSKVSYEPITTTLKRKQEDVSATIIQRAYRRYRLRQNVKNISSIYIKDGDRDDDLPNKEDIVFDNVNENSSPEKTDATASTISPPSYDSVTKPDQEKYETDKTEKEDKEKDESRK

[10] = Inhibition of cynomolgus monkey NaV1.7 by whole cell voltage clamp method; details: Macaca fascicularis; procedure, shortened: as §1
[11] = Dissociation constant, pKa of the compound; assay type: physicochemical

T1 sequence (Q15858 whole entry): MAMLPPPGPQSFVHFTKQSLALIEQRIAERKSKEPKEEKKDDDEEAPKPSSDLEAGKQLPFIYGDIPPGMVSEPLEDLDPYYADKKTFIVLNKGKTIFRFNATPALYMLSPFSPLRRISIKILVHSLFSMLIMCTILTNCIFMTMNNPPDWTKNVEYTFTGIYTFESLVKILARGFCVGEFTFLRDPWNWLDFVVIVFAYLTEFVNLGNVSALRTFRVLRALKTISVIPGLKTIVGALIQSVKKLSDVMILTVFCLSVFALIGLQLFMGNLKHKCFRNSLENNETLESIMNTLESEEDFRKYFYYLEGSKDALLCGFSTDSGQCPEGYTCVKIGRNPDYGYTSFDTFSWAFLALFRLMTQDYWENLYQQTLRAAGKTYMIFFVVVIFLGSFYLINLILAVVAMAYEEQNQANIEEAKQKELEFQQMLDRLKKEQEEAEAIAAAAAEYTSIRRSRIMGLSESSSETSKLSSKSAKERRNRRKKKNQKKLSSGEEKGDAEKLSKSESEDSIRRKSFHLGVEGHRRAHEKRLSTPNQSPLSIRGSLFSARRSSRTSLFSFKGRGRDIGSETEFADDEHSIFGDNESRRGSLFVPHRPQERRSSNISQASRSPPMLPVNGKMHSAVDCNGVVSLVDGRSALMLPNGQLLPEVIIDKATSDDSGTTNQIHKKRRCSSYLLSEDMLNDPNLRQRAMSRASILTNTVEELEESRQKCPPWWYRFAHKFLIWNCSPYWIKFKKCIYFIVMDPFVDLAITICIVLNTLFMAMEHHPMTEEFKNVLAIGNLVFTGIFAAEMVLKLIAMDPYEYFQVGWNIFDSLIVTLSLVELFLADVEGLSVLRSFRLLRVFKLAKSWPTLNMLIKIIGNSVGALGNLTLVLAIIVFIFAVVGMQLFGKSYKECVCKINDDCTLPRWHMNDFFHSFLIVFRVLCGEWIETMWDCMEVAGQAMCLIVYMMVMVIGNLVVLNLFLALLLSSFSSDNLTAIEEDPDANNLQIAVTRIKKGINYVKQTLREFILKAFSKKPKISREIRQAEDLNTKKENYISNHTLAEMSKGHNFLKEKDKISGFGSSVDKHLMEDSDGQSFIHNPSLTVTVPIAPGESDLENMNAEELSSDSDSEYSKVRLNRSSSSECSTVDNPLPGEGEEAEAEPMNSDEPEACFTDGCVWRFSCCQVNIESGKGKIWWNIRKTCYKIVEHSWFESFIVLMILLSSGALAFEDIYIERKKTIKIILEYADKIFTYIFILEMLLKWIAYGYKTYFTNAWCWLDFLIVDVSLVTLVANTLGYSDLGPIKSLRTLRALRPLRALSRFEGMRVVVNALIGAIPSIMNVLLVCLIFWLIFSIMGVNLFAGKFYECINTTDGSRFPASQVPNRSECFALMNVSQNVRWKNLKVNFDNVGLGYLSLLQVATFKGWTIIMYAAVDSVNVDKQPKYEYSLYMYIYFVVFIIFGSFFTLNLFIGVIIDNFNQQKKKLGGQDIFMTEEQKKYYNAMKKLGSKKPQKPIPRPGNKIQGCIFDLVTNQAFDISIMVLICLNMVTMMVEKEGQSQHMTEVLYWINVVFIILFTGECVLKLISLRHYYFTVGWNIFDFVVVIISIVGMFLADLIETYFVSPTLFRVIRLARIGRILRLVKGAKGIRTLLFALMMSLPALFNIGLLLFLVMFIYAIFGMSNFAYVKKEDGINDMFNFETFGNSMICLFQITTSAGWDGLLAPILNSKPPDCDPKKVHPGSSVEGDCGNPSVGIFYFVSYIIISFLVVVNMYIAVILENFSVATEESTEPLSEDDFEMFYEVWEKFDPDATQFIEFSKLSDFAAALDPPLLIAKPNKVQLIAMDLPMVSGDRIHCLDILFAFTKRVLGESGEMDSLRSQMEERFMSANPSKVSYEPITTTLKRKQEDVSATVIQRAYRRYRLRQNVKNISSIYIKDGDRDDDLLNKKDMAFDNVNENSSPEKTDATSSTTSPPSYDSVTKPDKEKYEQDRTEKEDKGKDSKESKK

Row | Structure (SMILES) | IC50 [1] [nM] | Papp at 5 µM [2] [×10⁻⁶ cm/s] | Ratio IC50 (Homo sapiens) | microsomal CLint at 1 µM [3] [µL/min/mg] | microsomal CLint at 1 µM [4] [µL/min/mg] | CL free (Rattus norvegicus) [mL/min/kg] | IC50 [5] [nM] | IC50 [6] [nM] | clearance [7] [mL/min/kg] | IC50 [8] [nM] | IC50 [9] [nM] | IC50 [10] [nM] | pKa [11]
1 | COc1cc(C#N)ccc1N1CCOc2cc(S(=O)(=O)Nc3nccs3)ccc21 | 250 | 20 | 56 | 36 | 22 | 883 | 14000 | 850 | 14 |  |  |  | 
2 | N#Cc1cc(C(F)(F)F)ccc1N1CCOc2cc(S(=O)(=O)Nc3nccs3)c(Cl)cc21 | 390 | 27 |  | 22 | 21 |  | 610 | 50 |  | 20 | 100 | 300 | 
3 | N#Cc1cc(C(F)(F)F)ccc1N1CCOc2cc(S(=O)(=O)Nc3ccno3)ccc21 |  | < 1 |  | 32 | < 14 |  |  |  |  |  |  |  | 
4 | COc1ccccc1N1CCOc2cc(S(=O)(=O)Nc3nccs3)ccc21 |  | 28 | > 79 | 68 | 297 |  | > 30000 | 1600 |  |  |  |  | 
5 | N#Cc1cc(C(F)(F)F)ccc1N1CCOc2cc(S(=O)(=O)Nc3nccs3)ccc21 |  | 22 | 8 | < 14 | < 14 | 517 | 1500 | 1100 | 5.5 |  |  |  | 7
6 | O=S(=O)(Nc1ccncn1)c1ccc2c(c1)OCCN2c1ccc(C(F)(F)F)cc1C1=CCNCC1 |  | 1 | 11 |  |  | 233 | 1500 | > 30000 | 43.3 |  |  |  | 
7 | N#Cc1cc(C(F)(F)F)ccc1N1CCOc2cc(S(=O)(=O)Nc3cscn3)ccc21 |  | 39 |  | 55 | < 14 |  |  |  |  |  |  |  | 
8 | N#Cc1cc(C(F)(F)F)ccc1N1CCOc2cc(S(=O)(=O)Nc3ncns3)ccc21 | 90 | 1.6 |  | < 14 | 34 | 1180 |  |  | 10.7 | 21 |  |  | 3.8
9 | COc1cc(F)ccc1N1CCOc2cc(S(=O)(=O)Nc3nccs3)ccc21 | 280 | 36 | > 100 | 110 | > 399 |  | > 30000 | 880 |  |  |  |  | 
10 | N#Cc1cc(C(F)(F)F)ccc1N1CCOc2cc(S(=O)(=O)Nc3nccs3)cc(F)c21 |  | 26 |  | < 14 | < 14 |  | 650 | 560 |  |  |  |  | 
11 | N#Cc1cc(C(F)(F)F)ccc1N1CCOc2cc(S(=O)(=O)Nc3ccncn3)ccc21 |  | 9.7 | 10 | < 14 | < 14 | 120 | 4600 | 3000 | 2.83 |  |  |  | 5.8
12 | N#Cc1cc(C(F)(F)F)ccc1N1CCOc2cc(S(=O)(=O)Nc3ncco3)ccc21 |  | 6.4 |  | 15 | < 14 |  |  |  |  |  |  |  | 
13 | COc1cc(C(F)(F)F)ccc1N1CCOc2cc(S(=O)(=O)Nc3nccs3)ccc21 |  |  |  | 30 | 53 | 667 |  | 390 |  |  |  |  | 
14 | Cn1nccc1-c1ccccc1Oc1ccc(S(=O)(=O)Nc2nccs2)cc1C#N |  |  |  |  |  |  |  | 4200 |  |  | 130 | 20 | 
15 | O=S(=O)(Nc1ccncn1)c1ccc2c(-c3ccc(C(F)(F)F)cc3C3=CCNCC3)cccc2c1 | 90 | 1.3 | > 330 |  |  | 667 | > 30000 | > 30000 | 28.3 |  | 4300 | 100 | 
16 | N#Cc1cc(C(F)(F)F)ccc1N1CCOc2c1ccc(S(=O)(=O)Nc1nccs1)c2F |  | 38 |  | < 14 | < 14 |  | 2100 | 1700 |  |  |  |  | 
